Reference: ChEMBL document CHEMBL1137655, “Isoxyl activation is required for bacteriostatic activity against Mycobacterium tuberculosis” (2007)
Calls of active or inactive are those of the source. No cut-off for these calls is given here.

Assays:
Type in all cases: functional, organism-based
Settings in all cases: Mycobacterium bovis BCG str. Pasteur 1173P2
[1] = tested on: Mycobacterium tuberculosis variant bovis; assay: Inhibition of mycolic acid synthesis in Mycobacterium bovis BCG Pasteur 1173P2 sonicates assessed as inhibition of alphamycolates production by autoradiography
Method in brief: (§1)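 BCG sonicate (3 mg protein) with 1 μCi [1,2-14C]acetate, ISO 0, 2 or 5 μg/ml final, ±purified EthA (up to 10 μg), 25 mM Tris-HCl pH 7.5; 10 min ice, 2 h 37°C; mycolic acid methyl esters by TLC (hexane:ethyl acetate 95:5) and autoradiography.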

[2] = tested on: Mycobacterium tuberculosis variant bovis; assay: Inhibition of mycolic acid synthesis in Mycobacterium bovis BCG Pasteur 1173P2 sonicates assessed as inhibition of ketomycolates production by autoradiography; method in brief: as §1
[3] = tested on: Mycobacterium tuberculosis variant bovis; assay: Inhibition of mycolic acid synthesis in Mycobacterium bovis BCG Pasteur 1173P2 sonicates assessed as inhibition of alphamycolates production using partially purified EthA as cofactor by autoradiography; method in brief: as §1
[4] = tested on: Mycobacterium tuberculosis variant bovis; assay: Inhibition of mycolic acid synthesis in Mycobacterium bovis BCG Pasteur 1173P2 sonicates assessed as inhibition of ketomycolates production using partially purified EthA as cofactor by autoradiography; method in brief: as §1

In the case of `CC(C)CCOc1ccc(NC(=S)Nc2ccc(OCCC(C)C)cc2)cc1` [TIOCARLIDE], the Activity [1] is reported as “Active”, the Activity [2] is reported as “Active” and the Activity [3] is reported as “inactive”. The Activity [4] was “inactive”.
